From ChEMBL document CHEMBL3870321, “Substituted 4-morpholine N-arylsulfonamides as γ-secretase inhibitors” (Eur J Med Chem, 2016)

What was measured:
[1] = Inhibition of gamma-secretase in HEK293 cells expressing human APP Swedish/London mutant assessed as reduction in amyloid beta 40 level after 5 hrs by sandwich immunoassay; format: cell-based; conditions: HEK293, 5 h
Summary of the method: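 HEK293 cells stably transfected with human APP cDNA carrying Swedish and London mutations were exposed to inhibitor for 5 h. Aβ40 in conditioned medium was measured by MSD sandwich immunoassay (TAG-G2-10/biotin-4G8). IC50 came from a four-parameter variable-slope nonlinear fit, with duplicate or triplicate measurements per experiment.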

Cytochrome P450 3A4 [2] = molecular target: T1, Cytochrome P450 3A4 (Homo sapiens, UniProt P08684); assay: Inhibition of recombinant human CYP3A4 expressed in baculovirus infected insect cells using fluorescent substrate; format: ADME
Cytochrome P450 3A4 [3] = molecular target: T1, Cytochrome P450 3A4; assay: Inhibition of recombinant human CYP3A4 expressed in baculovirus infected insect cells preincubated for 30 mins using fluorescent substrate; format: ADME
[4] = AUC (0 to 6 hrs) in Sprague-Dawley rat at 30 mg/kg, po by LC-MS/MS analysis; format: ADME, organism-based; parameters: dose 30 mg/kg, time < 6 hr, route oral; conditions: in vivo
Summary of the method: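 Two fasted male Sprague-Dawley rats per compound, femoral-artery cannulated, were dosed orally in 0.5% methylcellulose. Serial heparinized blood was taken at 0.5, 1, 2, 3, 4 and 6 h, and plasma was stored at -20 °C. Compound levels were measured by LC-MS/MS using compound-specific SRM transitions from [MH]+, and AUC was taken over 0–6 h.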

Cytochrome P450 3A4 [5] = molecular target: T1, Cytochrome P450 3A4; assay: Inhibition of CYP3A4 (unknown origin) preincubated with enzyme; format: ADME
Summary of the method: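 Recombinant CYP3A4 was pre-incubated with compound, and data were collected 30 min after the compound was combined with enzyme. Read-out was fluorescent product formed from a […] substrate. Values are means of two experiments.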

Cytochrome P450 3A4 [6] = molecular target: T1, Cytochrome P450 3A4; assay: Inhibition of CYP3A4 (unknown origin); format: ADME
Summary of the method: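 Recombinant CYP3A4 was co-incubated with compound, and fluorescent product formed from a […] coumarin or fluorescein substrate was read out. Values are means of two experiments.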

[7] = Inhibition of gamma-secretase in HEK293 cells expressing APP London mutant assessed as reduction in amyloid beta 40 level after 5 hrs by immunoassay; conditions: Homo sapiens, HEK293, 5 h
Mus musculus = assay: In vivo inhibition of gamma-secretase in CRND8 transgenic mouse model of Alzheimers disease expressing APP Swedish/Indiana familial mutant assessed as reduction in amyloid beta 40 level in plasma at 30 mg/kg administered as single dose via oral gavage after 3 hrs by sandwich immunoassay; format: functional
Summary of the method: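 Transgenic CRND8 mice (5–7 weeks, male and female, counterbalanced, singly housed) received a single oral gavage dose in 20% hydroxypropyl-β-cyclodextrin. Mice were killed by CO2 at 3 h, and EDTA plasma was collected from the posterior vena cava. Plasma Aβ40 was quantified by MSD sandwich immunoassay (biotin-4G8/S-tag G2-10) and compared with a vehicle-only group.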

T1 sequence (P08684 whole entry): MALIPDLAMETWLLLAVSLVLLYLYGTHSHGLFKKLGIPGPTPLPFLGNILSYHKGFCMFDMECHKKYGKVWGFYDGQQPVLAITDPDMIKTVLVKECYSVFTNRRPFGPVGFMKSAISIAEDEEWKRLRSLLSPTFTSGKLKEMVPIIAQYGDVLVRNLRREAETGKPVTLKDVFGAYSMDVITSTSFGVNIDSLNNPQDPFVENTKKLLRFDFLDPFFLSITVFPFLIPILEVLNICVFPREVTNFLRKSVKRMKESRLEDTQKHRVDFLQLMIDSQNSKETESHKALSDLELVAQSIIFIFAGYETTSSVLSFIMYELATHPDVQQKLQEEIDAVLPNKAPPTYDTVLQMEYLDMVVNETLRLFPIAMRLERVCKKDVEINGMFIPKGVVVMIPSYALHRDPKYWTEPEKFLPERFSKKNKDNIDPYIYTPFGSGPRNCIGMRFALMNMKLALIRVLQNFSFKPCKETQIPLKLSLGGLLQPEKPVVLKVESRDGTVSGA

SMILES	IC50 [1]	IC50 (Cytochrome P450 3A4 [2])	IC50 (Cytochrome P450 3A4 [3])	AUC(0-t) at 6 h [4]	IC50 (Cytochrome P450 3A4 [5])	IC50 (Cytochrome P450 3A4 [6])	IC50 [7]	inhibition in vivo at 30 mg/kg (Mus musculus)
O=C(CC1([C@H]2CO[C@H]3CCC[C@H]3N2S(=O)(=O)c2ccc(Cl)cc2)CC1)N1CCC(N2CCCCC2)CC1	0.0017 µM	21 µM	8 µM	–	–	–	–	–
O=C(CC1([C@H]2CO[C@H]3CCC[C@H]3N2S(=O)(=O)c2ccc(Cl)cc2)CC1)N1CCC(CO)CC1	0.0018 µM	30 µM	30 µM	36 ng·h/mL	–	–	–	–
O=C(CC1([C@H]2COC[C@@H](C3CC3)N2S(=O)(=O)c2ccc(F)cc2)CC1)N1CCC(N2CCCCC2)CC1	0.03 µM	> 30 µM	1.5 µM	575 ng·h/mL	–	–	–	–
O=C(C(O)C1([C@H]2COC[C@@H](C3CC3)N2S(=O)(=O)c2ccc(Cl)cc2)CC1)N1C2CCC1CC(N1CCCCC1)C2 (stereo not given in full)	0.024 µM	> 30 µM	> 30 µM	267 ng·h/mL	–	–	–	–
O=C(CC1([C@H]2CO[C@H]3CCC[C@H]3N2S(=O)(=O)c2ccc(Cl)cc2)CC1)N1CC[C@@H](O)C1	0.016 µM	> 30 µM	> 30 µM	–	–	–	–	–
O=S(=O)(c1ccc(Cl)cc1)N1[C@@H](CO)CCC[C@H]1c1cccc(F)c1	–	–	–	–	30 µM	13.9 µM	0.671 µM	–
CC(=O)N1CCN(C(=O)CC2([C@H]3COC[C@@H](C4CC4)N3S(=O)(=O)c3ccc(F)cc3)CC2)CC1	0.067 µM	30 µM	17 µM	3160 ng·h/mL	–	–	–	–
O=C(CC1([C@H]2COC[C@@H](C3CC3)N2S(=O)(=O)c2ccc(Cl)cc2)CC1)N1C2CCC1CC(N1CCCCC1)C2 (stereo not given in full)	0.012 µM	> 30 µM	2 µM	1290 ng·h/mL	–	–	–	–
O=C(CC1([C@H]2COC[C@@H](C3CC3)N2S(=O)(=O)c2ccc(F)cc2)CC1)N1CCN(CCO)CC1	0.032 µM	> 30 µM	6.9 µM	1970 ng·h/mL	–	–	–	–
C[C@H]1CN(C(C)(C)CO)CCN1C(=O)CC1([C@H]2COC[C@@H](C3CC3)N2S(=O)(=O)c2ccc(F)cc2)CC1	0.014 µM	> 30 µM	2.2 µM	–	–	–	–	–
O=C(C(O)C1([C@H]2COC[C@@H](C3CC3)N2S(=O)(=O)c2ccc(Cl)cc2)CC1)N1CC2CCC(C1)N2 (stereo not given in full)	0.01 µM	> 30 µM	9 µM	254 ng·h/mL	–	–	–	–
CC(C)(CO)N1CCN(C(=O)CC2([C@H]3COC[C@@H](C4CC4)N3S(=O)(=O)c3ccc(Cl)cc3)CC2)CC1	0.0059 µM	> 30 µM	1.9 µM	464 ng·h/mL	–	–	–	89%
O=C(CC1([C@H]2COC[C@@H](C3CC3)N2S(=O)(=O)c2ccc(Cl)cc2)CC1)N1CC2CCC(C1)N2	0.0035 µM	–	–	1160 ng·h/mL	–	–	–	–
O=C(CC1([C@H]2CO[C@H]3CCC[C@H]3N2S(=O)(=O)c2ccc(Cl)cc2)CC1)N1CC[C@@H](CO)C1	0.018 µM	30 µM	30 µM	–	–	–	–	–
O=S(=O)(c1ccc(Cl)cc1)N1[C@H](c2cccc(F)c2)CCC[C@@H]1C1(O)CC1	–	–	–	–	< 0.5 µM	< 0.9 µM	0.316 µM	–
CC(=O)N1C2CCC1CN(C(=O)CC1([C@H]3COC[C@@H](C4CC4)N3S(=O)(=O)c3ccc(Cl)cc3)CC1)C2	0.018 µM	30 µM	4.3 µM	–	–	–	–	–
O=C(CC1([C@H]2COC[C@@H](C3CC3)N2S(=O)(=O)c2ccc(Cl)cc2)CC1)N1CC2CCC(C1)N2CCO	0.006 µM	> 30 µM	< 0.4 µM	2730 ng·h/mL	–	–	–	–
